Screening results: PubChem BioAssay, several laboratories
A selection: hits, their analogues and other compounds. The true share with any hit is near 1.8%.
MC4R ag barr = agonists of human melanocortin 4 receptor (MC4R) beta-arrestin; 360,000 tested, 0.98% active; activation, % at 8.9 µM; U2OS MC4R beta-arrestin complementation, luminescence; percent of melanotan II response, DMSO zero; AID 540308; P32245;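 active means activation above a per-plate cutoff, the mean activation of sample wells on that plate plus 3 SD, cut at about 8% in these data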
MC4R antag cAMP = human MC4R antagonism in cAMP assay; 360,000 tested, 0.48% active; MC4R-expressing cells, MTII-stimulated cAMP, LANCE TR-FRET; P32245; inhibition, % at 6.5 µM;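 active means inhibition above its plate's cutoff, the mean of tested wells on that plate plus 3 SD, cut at about 29% in these data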;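 further: 0% = Melanotan II alone and 100% = Melanotan II plus saturating MCL0020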
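Assay system: human MC4R-expressing U2OS cells; reagent: Melanotan II stimulation of cells; dosing: 6.5 µM single dose; timing: compound 30 min, challenge 1 h, detection 1 h; signal: TR-FRET cAMP assay; replicates: one well per compound, no replicates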
AI-2 QS modul = Vibrio harveyi AI-2 quorum sensing modulation; Vibrio harveyi JMH597 AI-2 luminescence/OD600 ratio, 9 h; active compounds read low; strain lacks LuxN and CqsS sensors; 0 = neutral-control median; activity change, % at 7.5 µM; 300,000 tested, 0.4% active; AID 2094; in the data active means activity change below about -75%, passing the limit was not always enough;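 further: luminescence divided by OD600 gain over 9 h not by final OD600 alone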
NTR1 ag = agonists of human neurotensin receptor NTR1 | NTR1-U2OS beta-arrestin-GFP spot imaging, agonist mode | activation, % at 20 µM | 330,000 tested, 0.17% active | AID 493036;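 active means activation at or above 40% of the spot to cytoplasm intensity ratio, with at least 20 cells analyzed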;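 further: 0% = DMSO without peptide and 100% = 100 nM NTR1 peptide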
Target sequence (P30989 whole entry, looked up): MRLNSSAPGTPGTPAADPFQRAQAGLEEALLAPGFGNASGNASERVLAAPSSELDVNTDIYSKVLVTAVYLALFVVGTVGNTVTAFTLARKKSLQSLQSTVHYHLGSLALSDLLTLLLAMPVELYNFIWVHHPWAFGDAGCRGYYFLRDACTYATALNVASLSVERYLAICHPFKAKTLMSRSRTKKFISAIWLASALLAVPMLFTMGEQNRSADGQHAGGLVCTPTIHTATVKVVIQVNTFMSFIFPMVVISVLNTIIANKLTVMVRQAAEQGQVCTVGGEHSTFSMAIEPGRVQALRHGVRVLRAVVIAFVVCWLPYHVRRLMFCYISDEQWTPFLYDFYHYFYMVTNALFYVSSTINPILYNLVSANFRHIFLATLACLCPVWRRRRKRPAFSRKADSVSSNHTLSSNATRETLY
cAMP nonselect = U2OS forskolin cAMP inhibition counter-screen. shares compounds with MC4R antag cAMP. parental U2OS, LANCE TR-FRET. inhibition, % at 6.5 µM. 1,600 tested, 26% active. AID 602193;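 active means mean inhibition over triplicates above the low-control well mean plus 3 SD, set per campaign, cut at about 13% in these data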;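 further: signal is single emission at 671 nm which falls as cellular cAMP rises; 0% = forskolin-stimulated wells and 100% = buffer without forskolin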
MC4R cAMP antag = human MC4R cAMP antagonism confirmation; shares compounds with MC4R antag cAMP; MC4R-expressing cells, MTII-stimulated cAMP, TR-FRET; inhibition, % at 6.5 µM; 1,600 tested, 27% active; in the data active means inhibition above about 29%;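 further: 0% = agonist stimulated wells alone and 100% = agonist stimulated wells plus saturating reference antagonist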
Numbers without * were called inactive; · = not tested or not shown.

SMILES | MC4R ag barr | MC4R antag cAMP | AI-2 QS modul | NTR1 ag | cAMP nonselect | MC4R cAMP antag
O=S(=O)(Nc1ccc(Cl)cn1)c1cccs1 | 0 | 6 | 34 | 0 | · | ·
CN(C)C(=O)/C=C\c1cn(-c2ccccc2)nc1-c1ccc2c(c1)OCCO2 | 0 | 10 | -4 | 0 | · | ·
O=S(=O)(c1ccc(Br)cc1)c1nc(-c2ccco2)oc1NCCCn1ccnc1 | -5 | 3 | · | 0 | · | ·
COc1ccc(CN(C)CCCn2cnc3c(OCc4ccccc4)ncnc32)cc1OC | 1 | 4 | · | · | · | ·
COc1ccc(CCNC2=C(Cl)C(=O)N(CCc3ccc(OC)c(OC)c3)C2=O)cc1OC | 0 | 31* | -3 | 18 | 5 | 16
C/C(CC(=O)Nc1cccc(Cl)c1Cl)=N\NC(=O)c1ccccc1C | 1 | 29* | 15 | -1 | 5 | 2
COc1ccc(C(=O)N/C(=C/c2cccnc2)C(=O)Nc2cccc(C(C)=O)c2)cc1OC | 0 | 10 | -4 | 5 | · | ·
COc1ccc(-c2cnc3c(NC=O)cc(-c4ccccc4OC)cn23)cc1OC | 5 | -60 | · | · | · | ·
C=C1C(=O)C23C(O)C1CCC2C12CCCC(C)(COC(C)=O)C1C(O)C3(O)OC2 (stereo not given) | -2 | 31* | · | · | 8 | -13
CC1(C)CC(=O)C(C(C2=C(O)CC(C)(C)CC2=O)c2cccs2)C(=O)C1 (stereo not given) | 1 | 30* | 13 | 10 | 12 | 21
CC(C)C[C@H](NC(=O)c1nc[nH]c1C(=O)N1CCN(C(=O)OC(C)(C)C)CC1)C(=O)OCc1ccccc1 | -1 | 34* | 16 | 16 | 16* | 23
O=C(Nc1ccc(Oc2ccccc2)cc1)c1csc([C@@H]2O[C@H](CO)[C@H](O)[C@H](O)[C@H]2O)n1 | -5 | 8 | · | · | · | ·
Cc1cc(C)c(NC(=O)c2cccc(NC(=O)c3ccco3)c2)c(C)c1 | -1 | 30* | 9 | 0 | -2 | -18
COc1ccc(CC(N)c2csc(Nc3cccc(OC)n3)n2)cc1 (stereo not given) | 2 | -12 | · | · | · | ·
COc1ccc(Br)cc1/C=C/C(=O)NC(=S)Nc1ccc(Cl)c(C(=O)O)c1 | -3 | 30* | -2 | 2 | 1 | 0
COc1ccc(/C=C2/C(=O)ON=C2c2ccccc2)cc1OC | 0 | -1 | 23 | 4 | · | ·
CCOC(=O)c1ccccc1NC(=O)COC(=O)c1ccc(OCC(=O)N2CCOCC2)c(OCC)c1 | 9.1* | 30* | · | · | 0 | 4
O=C(c1ccc(C(F)(F)F)cc1)C1CCCN(C(=O)CCc2ccncc2)C1 (stereo not given) | 0 | 14 | 12 | 0 | · | ·
CCCNC(=O)C(=O)NCc1ccccn1 | 0 | 2 | 18 | 0 | · | ·
CC(=O)Nc1sc2c(c1C(c1ccc(Cl)cc1)N1CCOCC1)CCCC2 (stereo not given) | 0 | 18 | 14 | 10 | · | ·
CCOC(=O)C1=C(C)C2C3C(=O)N(c4ccccc4C)C(=O)C3C1(C)C1C(=O)N(c3ccccc3C)C(=O)C21 (stereo not given) | -1 | 31* | -1 | 0 | 0 | -13
O=C(Nc1cc(C(F)(F)F)ccc1N1CCOCC1)c1ccccc1 | 2 | 6 | 21 | 2 | · | ·
N#Cc1cc(-c2ccccc2)nnc1Oc1ccccc1 | 0 | -1 | 17 | 1 | · | ·
Cc1ccc(CN(C)C(=O)COC(=O)CSc2ccc(C(N)=O)cc2[N+](=O)[O-])cc1 | -5 | 38* | · | 4 | 14* | 35*
O=C(COC(=O)CNC(=O)c1ccc(Cl)cc1Cl)NCc1ccco1 | -2 | 31* | 19 | 0 | 11 | 43*
SMILES | MC4R ag barr | MC4R antag cAMP | AI-2 QS modul | NTR1 ag | cAMP nonselect | MC4R cAMP antag
Clc1ccc(-c2nnc3n2CCCCC3)cc1 | -2 | 6 | 10 | 2 | · | ·
CCN(CC)C(=O)c1cccc(-c2csc(C(NC(C)=O)c3ccc(F)c(F)c3)n2)c1 (stereo not given) | -2 | 5 | · | · | · | ·
CC(CCc1ccccc1)NC(=O)CN1CCSc2ccccc21 (stereo not given) | -1 | 31* | 46 | -1 | -1 | -2
CCn1c(C)c(C(=O)c2ccccc2)c(C#N)c1C(=O)O | -1 | 1 | 1 | 3 | · | ·
O=C(CNC(=O)c1ccc(Cl)cc1)OCn1nnc2ccccc2c1=O | -1 | 14 | · | -1 | · | ·
CC1CCCN(CCCNC(=O)C2CCN(S(=O)(=O)N3CCC4(CC3)OCCO4)CC2)C1 (stereo not given) | 0 | -5 | 3 | 0 | · | ·
COc1ccc(/C=C/C(=O)c2ccccn2)cc1 | -3 | 6 | 15 | -2 | · | ·
CCC(C)(C)NC(=O)CN(Cc1ccc2c(c1)OCO2)C(=O)CCC(=O)Nc1cc(C)ccn1 | 2 | 30* | 18 | 1 | -2 | -5
CC1CN(C(C)C(=O)NC(c2ccccc2)c2ccccc2)CC(C)O1 (stereo not given) | 0 | 20 | -2 | -1 | · | ·
Cc1cc(NC(=O)COC(=O)CNS(=O)(=O)c2ccc(C)c(C)c2)no1 | -2 | 47* | 15 | 0 | 14* | 30*
CC(C)(C)c1ccc2c(c1)OC(C(=O)N/N=C\c1ccc(-c3cccc(C(=O)O)c3)o1)CO2 (stereo not given) | 0 | 29* | 26 | 3 | -4 | -11
COc1ccc(C2/C(=C(/O)c3ccccc3)C(=O)C(=O)N2c2ccccn2)cc1OC (stereo not given) | -2 | -6 | 15 | 1 | · | ·
COc1ccc(-c2cc(-c3ccccc3)c(C#N)c(S(C)(=O)=O)n2)cc1 | 0 | 30* | · | 11 | 17* | 48*
O=C(NC(=S)NCCCN1CCOCC1)c1ccco1 | 1 | 29* | 45 | 0 | 2 | -15
CC(NC(=O)CN(c1cccc(C(F)(F)F)c1)S(=O)(=O)c1ccc(Cl)c([N+](=O)[O-])c1)c1ccccc1 (stereo not given) | 6 | 31* | 11 | 14 | 14* | 42*
COC(=O)[C@]1(C)CCC[C@@]2(C)C3CC[C@@]4(C)C[C@]3(CCC21)CC(=O)N4Cc1ccc(OC)cc1 (stereo not given in full) | 0 | 8 | · | 19 | · | ·
O=C(C(=S)N1CCOCC1)c1c[nH]c2ccccc12 | 3 | 30* | · | 0 | 3 | 2
O=C(CSc1ccc([N+](=O)[O-])cn1)Nc1ccc2c(c1)OCO2 | -1 | 3 | 24 | -1 | · | ·
CC(C)(C)c1ccc(S(=O)(=O)NCC(=O)N2CCN(Cc3ccccc3)CC2)cc1 | -2 | 1 | 13 | -1 | · | ·
O=C(O)c1cnn(-c2nc(-c3ccc(F)cc3)cs2)c1C(F)(F)F | 1 | 32* | 22 | 0 | 2 | 4
CCOC(=O)CNC(=O)CSc1nc2c(C)cccc2cc1CC | 2 | 34* | 23 | 0 | 0 | 5
CC(C)(C)NC(=O)Cn1c(=O)oc2cc(S(=O)(=O)N3CCc4ccccc43)ccc21 | 0 | 11 | 27 | -2 | · | ·
CCn1cnc2cc(NCc3ccc(OC)cc3)ccc21 | 0 | -4 | -56 | 0 | · | ·
CCOC(=O)c1ccc(NS(=O)(=O)c2ccc(SC)cc2)cc1 | 0 | 7 | 28 | 4 | · | ·
